pIC50: −log10 of the molar value. Entries after “also recorded” stand apart in the source; their conditions may differ.
Columns and labels:
DU145TXR cells [1] = assay: Dose-dependent sensitization to paclitaxel; type: cell-based, human; settings: for Synergy with paclitaxel (isobologram): DU145TXR, 5, 10, 25 μmol/L compound
P-gp [2] = settings: in the presence of the transport substrate verapamil; ref Brewer et al. [2014]; cited from earlier work
DU145TXR cells [3] = assay: Potentiation assay; type: cell-based, human; settings: 10 nmol/L - 25 μmol/L inhibitor, 48 h
Procedure, shortened: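 Paclitaxel-selected DU145TXR (maintained in 10 nmol/L paclitaxel) seeded, then after 48 h co-treated 48 h with 500 nmol/L paclitaxel plus inhibitor at 10 nmol/L–25 μmol/L (400X DMSO solutions), triplicate wells; parallel run without paclitaxel. MTT read at 570 minus 720 nm. Survival relative to DMSO-treated wells without inhibitor; ≥6 replicates from ≥2 experiments. PC50 from a four-parameter variable-slope fit.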

P-gp [4] = settings: ref Brewer et al. [2014]; cited from earlier work
DU145 cells = assay: Intrinsic cytotoxicity assay; type: cell-based, human; settings: for pIC50: Homo sapiens, DU-145, 48 h, read-out: IC50 (compound alone, estimated)
Procedure, shortened: (§1)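 Cells seeded at 2 × 10^4 cells/mL, grown 48 h, then exposed 48 h to test compound at 0.05–50 μmol/L from 200X DMSO solutions, with DMSO controls (n = 12/plate). PBS rinse, then fresh medium for 24 h and MTT for 4 h; A570 minus A720, blank subtracted. Survival is relative to DMSO; ≥6 replicates, ≥2 experiments. IC50 from a four-parameter fit constrained 0–100. HFL1 grown in F-12K on collagen-treated surfaces.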

HFL1 cells = assay: Intrinsic cytotoxicity assay; type: cell-based, human; settings: for Decrease in cell viability: HFL1, 25 μmol/L compound, not shown; for pIC50: Homo sapiens, HFL1, 48 h, read-out: IC50 (compound alone, estimated)
Procedure, shortened: as §1

DU145TXR cells [5] = assay: Reversal of resistance to doxorubicin; type: cell-based, human; settings: 25 μmol/L compound, data not shown
DU145TXR cells [6] = assay: Intrinsic cytotoxicity assay; type: cell-based, human; settings: for pIC50: Homo sapiens, 48 h, read-out: IC50 (compound alone, estimated)
Procedure, shortened: as §1

DU145TXR cells [7] = assay: MTT cell viability assay, chemotherapeutics on multidrug-resistant DU145TXR; type: cell-based, human
[8] = tested on: DU145 human prostate cancer cells; assay: MTT cell viability assay, chemotherapeutics on naïve DU145; type: cell-based
Procedure, shortened: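 DU145 in RPMI-1640 with 10% FBS, seeded at 2 × 10^4 cells/mL, then after 48 h given a paclitaxel (or doxorubicin) range from 400X DMSO dilutions for 48 h. PBS rinse, fresh medium 24 h, then MTT 4 h; formazan dissolved in DMSO, read at 570 minus 720 nm. Survival relative to DMSO controls (n = 12/plate); ≥9 replicates from ≥3 experiments.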

For COC(=O)c1ccc(C(c2c(O)oc3ccccc3c2=O)c2c(O)oc3ccccc3c2=O)cc1 [Compound 19, methyl 4-[bis(2-hydroxy-4-oxochromen-3-yl)methyl]benzoate], the “Effect on cell viability in sensitization experiments” value (DU145TXR cells [1]; DU145TXR, paclitaxel, 5, 10, 25 μmol/L compound) is listed as “did not show any effect on cell viability”, the “Inhibition of verapamil-stimulated ATP hydrolysis” value (shortened to “Inhibition”) (P-gp [2]) is listed as “inhibit ATP hydrolysis” and the “Effect on sensitivity of DU145TXR to 500 nmol/L paclitaxel” value (from here on “Effect on sensitivity of DU145TXR”) (DU145TXR cells [3]) is listed as “no apparent effect”. For the same compound, the “Effect on sensitivity of DU145TXR” value (DU145TXR cells [3]; listed as compound 19) was “no effect on the toxicity of paclitaxel”, the “Effect on nucleotide binding (ESR, SL-ATP)” value (“Effect on nucleotide binding” below) (P-gp [4]) was “directly interfered with nucleotide binding” and the pIC50 (DU145 cells) was 4.00.
In the case of Cc1cc(C)c(-c2cc(NC(=O)CSc3n[nH]c(C4CC4)n3)n(-c3ccccc3)n2)cc1C [Compound 29, 2-[(5-cyclopropyl-1H-1,2,4-triazol-3-yl)sulfanyl]-N-[2-phenyl-5-(2,4,5-trimethylphenyl)pyrazol-3-yl]acetamide], the “Synergy with paclitaxel (isobologram)” value (DU145TXR cells [1]) is listed as “strong synergistic effect”, the “Inhibition” value (P-gp [2]) is listed as “inhibit ATP hydrolysis” and the “Decrease in cell viability” value (HFL1 cells) is listed as 35%. The pIC50 (HFL1 cells) was 4.38, the Resensitization to doxorubicin (DU145TXR cells [5]) was “resensitized the MDR prostate cancer cells to doxorubicin to levels that are comparable with the naïve DU145 cell line” and the pIC50 (DU145TXR cells [6]) was 4.41. The “Effect on sensitivity of DU145TXR” value (DU145TXR cells [3]) was “strongly affected the sensitivity”, the “Effect on nucleotide binding” value (P-gp [4]) was “did not affect nucleotide-binding characteristics” and the pIC50 (DU145 cells) was 4.47.
For CCC(C(=O)N1CCN(c2ccc(OC)cc2)CC1)n1nc(C)c2sc3ccccc3c2c1=O (centres unmarked) [Compound 34, 2-[1-[4-(4-methoxyphenyl)piperazin-1-yl]-1-oxobutan-2-yl]-4-methyl-[1]benzothiolo[2,3-d]pyridazin-1-one], the “Synergy with paclitaxel (isobologram)” value (DU145TXR cells [1]) is given as “strong synergistic effect”, the “Inhibition” value (P-gp [2]) is given as “inhibit ATP hydrolysis” and the “Decrease in cell viability” value (HFL1 cells) is given as 23%. The pIC50 (HFL1 cells) was 3.88, the Resensitization to doxorubicin (DU145TXR cells [5]) was “resensitized the MDR prostate cancer cells to doxorubicin to levels that are comparable with the naïve DU145 cell line” and the pIC50 (DU145TXR cells [6]) was 3.39. For the same compound, the “Effect on sensitivity of DU145TXR” value (DU145TXR cells [3]) was “strongly affected the sensitivity”, the “Effect on nucleotide binding” value (P-gp [4]) was “directly interfered with nucleotide binding” and the pIC50 (DU145 cells) was 4.36.
For CCOC(=O)C1(CCCc2ccccc2)CCCN(C(=O)c2ccc3c(c2)OCO3)C1 (centres unmarked) [Compound 45, ethyl 1-(1,3-benzodioxole-5-carbonyl)-3-(3-phenylpropyl)piperidine-3-carboxylate], the “Synergy with paclitaxel (isobologram)” value (DU145TXR cells [1]) is given as “strong synergistic effect”, the “Inhibition” value (P-gp [2]) is given as “inhibit ATP hydrolysis” and the “Decrease in cell viability” value (HFL1 cells) is given as 13%. The pIC50 (HFL1 cells) was 4.21, the Resensitization to doxorubicin (DU145TXR cells [5]) was “resensitized the MDR prostate cancer cells to doxorubicin to levels that are comparable with the naïve DU145 cell line” and the Cells killed (DU145TXR cells [6]; DU145TXR, 25 μmol/L compound, not shown) was 36%. The pIC50 (DU145TXR cells [6]) was 3.97, the “Effect on sensitivity of DU145TXR” value (DU145TXR cells [3]) was “strongly affected the sensitivity” and the “Effect on nucleotide binding” value (P-gp [4]) was “directly interfered with nucleotide binding”. The Cells killed (DU145 cells; DU145, 25 μmol/L compound, not shown) was 31% and the pIC50 (DU145 cells) was 4.39.
With CC(=O)O[C@H]1C(=O)[C@@]2(C)[C@H]([C@H](OC(=O)c3ccccc3)[C@]3(O)C[C@H](OC(=O)[C@H](O)[C@@H](NC(=O)c4ccccc4)c4ccccc4)C(C)=C1C3(C)C)[C@]1(OC(C)=O)CO[C@@H]1C[C@@H]2O [Paclitaxel, paclitaxel] the “Survival at 500 nmol/L paclitaxel” value (DU145TXR cells [7]; DU145TXR) was > 85%, the pIC50 (DU145TXR cells [7]; read-out: IC50 of chemotherapeutic alone, DU145TXR, 48 h incubation, MTT) was 5.42 and the “Survival at 500 nmol/L paclitaxel” value [8] was < 10%.
For COc1ccc(CCN(C)CCCC(C#N)(c2ccc(OC)c(OC)c2)C(C)C)cc1OC (centres unmarked) [Verapamil, verapamil, reference compound], the pIC50 (DU145TXR cells [6]) was 3.68 and the pIC50 (DU145 cells) was 4.12.
In the case of COc1cccc2c1C(=O)c1c(O)c3c(c(O)c1C2=O)C[C@@](O)(C(=O)CO)C[C@@H]3O[C@H]1C[C@H](N)[C@H](O)[C@H](C)O1 [doxorubicin], the “Fold resistance (IC50 DU145TXR / IC50 DU145)” value (DU145TXR cells [7]; DU145TXR compared to DU145) was “over eightfold; also recorded: about eightfold”.

From paper PMC4618641 (Pharmacology Research & Perspectives, 2015)
